Measurements reported in ChEMBL document CHEMBL4513216, “Probing the Open Global Health Chemical Diversity Library for Multistage-Active Starting Points for Next-Generation Antimalarials” (ACS Infect Dis, 2020).

Test: Toxicity liver stage against HepG2, at 10uM
Assay type: cell-based
Set-up: test concentration 10 uM, cell line HepG2-A16-CD81EGFP
Conditions: human, HepG2-A16-CD81EGFP cells; read-out: INHIBITION
Summary of the method: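 Uninfected HepG2-A16-CD81EGFP cells, 3 × 10^3 per well, 1536-well, plated on prespotted compound at 10 μM final, parasite-free screening media added to match infected plates; puromycin 10 μM positive, DMSO 0.5% negative; run in parallel with 48 h PbLuc assay at 37 °C, 5% CO2; viability by CellTiter-Glo luminescence, normalized to controls.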

| SMILES | cytotoxicity at 10 µM [%] |
| --- | --- |
| CC(C)CN1C[C@@H]2OCC(=O)N(c3ccccc3)[C@@H]2C1 | 1.08 |
| CC(C)CC(CO)NC(=O)NCc1csc(N(C)C)n1 (stereo not drawn) | 6.07 |
| Cc1ccoc1C(=O)N1CCO[C@H]2[C@H](OCCN(C)C)CC[C@@H]21 | -5.88 |
| O=C(N[C@@H]1CCC[C@@H](N2CCCC2)[C@@H]1O)c1cnn2cccnc12 | 10.6 |
| O=C(CC1CC1)N1CC[C@H]2OCC[C@@]2(COc2ncccc2F)C1 | -134 |
| Cc1nc2ncnn2c(C)c1CCC(=O)Nc1cccn(C)c1=O | -9.59 |
| Cc1nn(C)c2cnn(Cc3ccc(C(=O)NC4CC4)cc3)c12 | 6.42 |
| Cc1cc(C(=O)NCC2CCS(=O)(=O)C2)ccc1NC(=O)c1ccco1 (stereo not drawn) | 19 |
| CC(Cn1ccnc1)NC(=O)C1(c2ccc(F)cc2)CCCC1 (stereo not drawn) | -9.98 |
| CC(NS(C)(=O)=O)c1nc(-c2ccc(Br)cc2)no1 (stereo not drawn) | 4.29 |
| CS(=O)(=O)CCC(=O)NC1(c2cccc(Br)c2)CC1 | -11.1 |
| Cc1cncc(C2CCCN(C(=O)c3ccc(C)[nH]c3=O)C2)n1 (stereo not drawn) | 5.37 |
| CN(CCc1ccncc1)c1cnn(C)c(=O)c1Br | -5.44 |
| O=C1CCC(=O)N1CCN1CCN(c2cc(F)ccc2F)CC1 | 9.44 |
| COc1ccc(C2=CN=C(C(F)(F)F)CC2N)cc1 (stereo not drawn) | 16.6 |
| CC(C)Cn1cc2nc(N3CCCC3)[nH]cc-2c1=O | 9.6 |
| O=C(Cc1cc2c(cc1Br)OCCO2)NC1CCS(=O)(=O)C1 (stereo not drawn) | 10.1 |
| O=C(NCCN1CCOCC1)c1ccnn1-c1ccc2ccccn12 | 10.9 |
| COc1ccc(Oc2ncccc2NC(=O)N2CCOCC2)cc1 | 9.11 |
| O=C(CSc1ccc2c(c1)OCCO2)NS(=O)(=O)c1ccccc1Br | -4.62 |
| Cc1nnc(NCC(c2cccs2)N2CCCC2)c(C#N)c1C (stereo not drawn) | -4.94 |
| CCN1CCC2(COCc3c(C)nc(N4CCOCC4)nc32)C1 (stereo not drawn) | -141 |

| SMILES | cytotoxicity at 10 µM [%] |
| --- | --- |
| COC(=O)C1CCN(CC2(c3ccc(C)cn3)CCNCC2)CC1 | -0.471 |
| COC(CNC(=O)C1CCCC1)c1ccc(C)s1 (stereo not drawn) | 4.45 |
| Cc1csc(N2CCN(C(=O)CCNc3ncccn3)CC2)n1 | -10.1 |
| Cn1ccc(C(=O)N2CCC(Cc3cccc4cccnc34)C2)n1 (stereo not drawn) | 2.16 |
| COCC1CN(C(=O)c2cccc(C)n2)Cc2nccn2C1 (stereo not drawn) | -103 |
| CCC(c1nc(C(C)C)nn1-c1ccncc1C)n1cccn1 (stereo not drawn) | -13.9 |
| CNC(=O)c1nc2c(s1)CCN(C(=O)Cc1ccc(OC)cc1)CC2 | 4.76 |
| CS(=O)(=O)N1CCCCC12CCCN(Cc1nccs1)C2 (stereo not drawn) | 9.94 |
| O=S(=O)(c1cnccc1N1CCN(CCO)CC1)N1CCOCC1 | -8.49 |
| Cc1noc(C)c1S(=O)(=O)N1CCC(Oc2cccnn2)CC1 | 0.0701 |
| Cc1cccc(C)c1NCc1noc(C2CC2)n1 | -5.06 |
| CN(Cc1ccc2c(c1)OCCO2)Cc1nc2c(cnn2C)c(=O)[nH]1 | -4.45 |
| Cc1cc(C)n2nc(CC(=O)N3CC[C@H]4NCCC[C@]4(CO)C3)nc2n1 | -0.363 |
| C=C(Br)CN(C)C1CCN(CCc2ccccn2)CC1 | 0.953 |
| COC(=O)c1ccc(CN(C(C)C)C(C)C)o1 | 2.21 |
| Cc1ccc(C(=O)Nc2cn[nH]c2)cc1F | -14.7 |
| CC(C)NC(=O)c1cc2c(nc1N(C)C)CCN(S(=O)(=O)C1CC1)CC2 | -149 |
| O=C(CN1CCN(c2ncnc3cccc(F)c23)CC1)N1CCCC1 | 3.65 |
| CCN(CC)CCCNC(=O)Nc1c(C)cccc1C(C)C | -0.847 |
| Cn1c(N)c2c(=O)n(C)c(-c3ccc(Cl)cc3)cc2c(C#N)c1=O | -8.91 |
| c1csc(CN2CC[C@H]3O[C@@H](COCC4CC4)CC[C@H]32)c1 | -74.8 |
| Oc1cc(CCC2CCCCN2)cc(-c2ccncc2)c1 (stereo not drawn) | -12.7 |

| SMILES | cytotoxicity at 10 µM [%] |
| --- | --- |
| O=C(O)C(c1ccc2c(c1)OCO2)N1CCC(C(=O)N2CCCC2)CC1 (stereo not drawn) | 4.22 |
| CCc1nc2n(n1)CC(Nc1ccnc(-c3ccccc3)n1)CC2 (stereo not drawn) | -11.7 |
| O=S(=O)(NCC1CCN(c2cnccn2)CC1)c1cccs1 | 6.28 |
| CN(C)C(=O)N1C[C@@H](C(=O)NCc2ccco2)C[C@H]2OCC[C@H]21 | 2.57 |
| Cc1cc(C(=O)N2CCOC(c3nc(C(C)C)n[nH]3)C2)no1 (stereo not drawn) | -5.13 |
| CC(C)S(=O)(=O)CC(=O)NCC(Cc1ccc(F)cc1)C(N)=O (stereo not drawn) | 6.75 |
| Cc1cnc(CCNC(=O)C2CN(C(=O)Cc3ccc(F)cc3)C2)s1 | 0.82 |
| Nc1nc(C2CCN(C(=O)c3cscn3)CC2)cs1 | 3.32 |
| Cc1ccc(C(=O)NCCCNS(C)(=O)=O)cc1C | -1.66 |
| Cn1cnc2nc3n(c2c1=O)CCC3 | -0.409 |
| Cc1nn(C)c2ncc(S(=O)(=O)N3CCCC(C(N)=O)C3)cc12 (stereo not drawn) | 3.45 |
| Cc1ccc(C(=O)NC(CN2CCCC2=O)c2ccccc2)c(=O)[nH]1 (stereo not drawn) | -2.23 |
| COc1ccccc1CCN1CCCC(CN(C)Cc2c[nH]c(C)n2)C1 (stereo not drawn) | 6.74 |
| CSCC[C@H](NC(=O)CCn1ccc2c(Br)cccc21)C(=O)O | 0.633 |
| CC(C)=CCN1CC2(CCN(Cc3cccc(C#N)c3)CC2)CC1=O | -4.39 |
| CC(C)CC(=O)N1CC[C@@H]2CN(CC(=O)N(C)C)S(=O)(=O)[C@@H]2CC1 | 10 |
| CN(C)[C@@H]1CO[C@H](CNC(=O)c2cccs2)[C@H]1O | -1.37 |
| CCN(C(=O)C1=NN(c2ccccc2)C(=O)CN1)c1ccccc1 | 12 |
| Cc1nn(C)c(N(C)C)c1CNCc1cccnc1OC(C)C | -0.924 |
| O=c1c2sccc2nc2n1CCN(Cc1ccccc1C(F)(F)F)CC2 | -9.31 |
| Cc1ccc2nc(C)c(C)c(C(=O)NCCCn3ccnn3)c2c1 | 17.8 |
| CN1CC(=O)N(c2ccsc2)CC12CCN(C(=O)CC1CCCC1)C2 (stereo not drawn) | -77.3 |

| SMILES | cytotoxicity at 10 µM [%] |
| --- | --- |
| CC(C#N)CN(C)C(=O)c1cn(-c2ccc(Br)cc2)cn1 (stereo not drawn) | 13.6 |
| CCN1CCN(C(=O)c2cc(-c3ccc(C)o3)n[nH]2)[C@H]2CS(=O)(=O)C[C@H]21 | -4.25 |
| CC(=O)c1cccc(OCCCC(=O)N(C)Cc2ccccn2)c1 | -24.4 |
| CN1CCN(c2ccc(F)cc2NC(=O)NCc2ccon2)CC1 | -6.84 |
| COCCNC(=O)N1CCC(NC(C)C)CC1 | 7.96 |
| Cn1c(CN2CCOCC2)nnc1C1CCCN(C(=O)CCC2CC2)C1 (stereo not drawn) | 6.72 |
| CNS(=O)(=O)c1ccc(C(=O)NC2CCc3nc(C)cn3C2)o1 (stereo not drawn) | -12.3 |
| CC1CN(CC(=O)Nc2nncs2)CCN1c1nccs1 (stereo not drawn) | -15.7 |
| COc1ccccc1CC1CCCN(CCC#N)C1 (stereo not drawn) | 1.73 |
| Cc1cc(C(=O)NCC2(C(N)=O)CCOCC2)nn1C(C)(C)C | -16.6 |
| CC(CCc1ncnn1Cc1cccc(Cl)c1)N1CCCC1 (stereo not drawn) | -3.03 |
| Cc1ccc(N2CC[C@@]3(O)CCN(S(C)(=O)=O)C[C@H]3C2)nn1 | 7.99 |
| Cc1cc(-c2cnc(NC3CC3)nc2-c2ccoc2C)on1 | 2.13 |
| Cc1cc(C(=O)N2CCc3nnc(N)cc3C2)c(C)n1-c1cccnc1 | -1.25 |
| CC(C)N1c2sc(-c3ccsc3)nc2CC1C(=O)NC1CCCC1 (stereo not drawn) | 9.1 |
| Cc1noc(C)c1C(=O)N1CCCCC1c1cc(C)n2ccnc2n1 (stereo not drawn) | 15.8 |
| Fc1cccnc1O[C@@H]1CN(Cc2ccco2)[C@@H]2CCCO[C@@H]21 | 5.08 |
| CC(C)n1ccnc1C1CCN(Cc2ccc(Cl)c(F)c2)CC1 | -3.59 |
| CC(=O)N1CC[C@@]2(O)CCCC[C@H]2[C@@H]1c1ccc2c(c1)OCO2 | 15.4 |
| Cc1ccc(CN(CC(=O)NCC2CCOC2)c2ccc(F)cc2)o1 (stereo not drawn) | 9.83 |
| Cc1nc(C)c(CC(=O)N2CCN(CC(C)C)CC2)c(=O)[nH]1 | -12.3 |
| Cn1ncc2c1NC(=O)CC2c1ccccc1Br (stereo not drawn) | 49 |

| SMILES | cytotoxicity at 10 µM [%] |
| --- | --- |
| CNc1nc(CNC(=O)Nc2cccc(-c3ncc(C)o3)c2)cs1 | -7.57 |
| CCn1ncc(-c2cc(C(F)(F)F)nc(N3CCC(N)CC3)n2)c1C | -6 |
| CC(C)OCCC1CCCCN1S(N)(=O)=O (stereo not drawn) | 7.36 |
| CC1=NN(c2ccc(C(=O)OCCNC(=O)c3ccncc3)cc2)CC1 | -3.62 |
| COCCO[C@H]1CCN(C(=O)c2ccno2)[C@H]1Cc1cnn(C)c1 | -5.45 |
| COc1ccc([C@@H]2CN(c3cc(OC)ncn3)C[C@H]2N(C)C)cc1 | 6.98 |
| Cc1cc(N(C)C)nc(C2COCCN2Cc2csc(C)n2)n1 (stereo not drawn) | 1.75 |
| CCN1CC2(CCC1=O)CCN(Cc1cc(F)ccc1Cl)CC2 | 6.58 |
| CSc1ncccc1C(=O)N1CCC2(CC1)c1nc[nH]c1CCN2C | 52.6 |
| CCS(=O)(=O)N1CCC2(CC1)CC[C@@]1(C(=O)N(C)C)CN(C)C[C@@H]21 | 10.4 |
| COC(=O)Cn1c(=O)[nH]c2cn(-c3ccc(Br)cc3)c(=O)n21 | 1.4 |
| Cc1cc(CN2C[C@H]3CCC[C@@]3(COCC3CCOCC3)C2)no1 | 0.073 |
| Cn1cc(C(=O)N2CCCCC2CCc2ccc(O)cc2)cn1 (stereo not drawn) | -2.3 |
| O=S(=O)(c1ccccc1)N1CC[C@]2(C[C@@H](OCC3CC3)CO2)C1 | -81.3 |
| COc1ccc(OC)c(NC(=O)c2nc3ccccc3n(C)c2=O)c1 | -4.71 |
| COc1cc(CSc2nnc(N)n2C2CC2)ccc1SC | -6.09 |
| Cn1c(C(=O)N(CC(N)=O)C2CCCC2)cc(Cl)c1Cl | 9.31 |
| CC(C)CN1CC[C@@H]2[C@@H]1CCN2C(=O)N1CCCC1 | -1 |
| O=C(CC1CC1)N1C[C@H]2CN(CC3CC3)C(=O)[C@H]2C1 | 3.91 |
| O=C(Cn1cnc2ccsc2c1=O)c1ccc2c(c1)OCCO2 | 3.1 |
